Screening results from PubChem.
aDG glyco act – activators of alpha-DG glycosylation, primary screen, uHTS, Pro5-aDG cells, AlphaScreen; activation, % at 10 µM; alpha-DG glycosylation AlphaScreen (IIH6); 0% Pro5, 100% B10-LARGE cell signal; hit rate 0.22% among 360,000;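 active = activation of at least 8% versus controls, or a plate z-score of at least 8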;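 also: Pro5 are CHO cells carrying HIG-tagged alpha-DG that lacks glycosylation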
TPT1 inhibitor – Candida albicans TPT1 enzyme inhibitors, primary screen, biochemical, fluorescence polarization; hit rate 0.81% among 300,000; tRNA 2'-phosphotransferase TPT1 (Candida albicans SC5314); inhibition, % at 5 µM; recombinant caTPT1, FP RNA substrate dephosphorylation;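 active = inhibition above the mean of all tested compounds plus 3 SD, set per screening campaign, cut at about 24% in these data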
Xi reactivation – activators of inactive X chromosome reactivation, primary screen, imaging, XiGFP fibroblasts, GFP high-content imaging, set 2. activation, % at 7.58 µM. XiGFP mouse fibroblasts, % GFP-positive cells imaging, 3 d; cells co-treated with 5-aza-dC sensitizer; scaled so ellipticine positive control = 100%. hit rate 0.055% among 360,000;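 active = mean normalized replicate activation at least 10% and every replicate at or above 10%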
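System: SV40-immortalized XiGFP fibroblast cells, line 68-5-11 / Incubation: 3-day compound exposure, then 15 min fixation at room temperature / Compound: single concentration per compound, delivered by pin transfer / Buffer or medium: DMEM plus 5-aza-dC sensitizer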
CSN inh – inhibitors of CSN-mediated cullin deneddylation, primary screen, biochemical, fluorescence polarization, uHTS; COP9 signalosome complex subunit 5 (Homo sapiens), Q92905; Purified CSN, SCF-Nedd8-OG deneddylation; inhibition, % at 12.5 µM; hit rate 0.38% among 360,000; AID 651999, 2013;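 active = pattern-corrected inhibition above about 35%, with an unprinted fluorescence ratio check between 0.5 and 1.5, limit read from the data, passing the limit was not always enough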
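test system = HEK293T-derived human Csn5 enzyme | amount = 0.24 nM Csn5 enzyme, final concentration | medium = Tris/NaCl/DTT buffer, pH 7.5 | schedule = 90 min reaction at room temperature | signal = FP | evaluation = inhibition of Csn5 cleavage, % | compound dosing = single dose of 12.5 µM compound with 0.25% DMSO | probe or stimulus = 10 nM SCFSkp2-Nedd8OG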
HNF4A DNA FP – change in binding of human HNF4A to DNA, primary screen, biochemical, fluorescence polarization, FITC-DNA; Hepatocyte nuclear factor 4-alpha (Homo sapiens), P41235; 1 h; activity change, % at 10 µM; hit rate 0.3% among 360,000; AID 1224865, 2016; in the data active = activity change above about 30%, passing the limit was not always enough
Rpn11 inh – Rpn11 (PSMD14) deubiquitinase inhibitors, primary screen, biochemical, fluorescence polarization, uHTS. human 26S proteasome, Ub4-pepOG fluorescence polarization; 20S core pre-blocked with epoxomicin. 26S proteasome non-ATPase regulatory subunit 14 (Homo sapiens), O00487. hit rate 0.59% among 360,000. inhibition, % at 20 µM;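 active = inhibition at 20 µM, scaled to each plate's controls, above about 33%, limit read from the data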
caTPT1 confirm – Candida albicans TPT1 inhibitors, confirmation, biochemical, fluorescence polarization, triplicate; shares compounds with TPT1 inhibitor; recombinant caTPT1, RNase T1 coupled; inhibition, % at 5 µM; hit rate 74% among 2,400; AID 2149, 2009;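 active = inhibition above the primary screen limit, the mean inhibition of all tested compounds plus 3 SD, cut at about 25% in these data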
RNase T1 inh – RNase T1 inhibitors, counter-screen for TPT1 inhibitor project, biochemical, fluorescence polarization. shares compounds with TPT1 inhibitor. RNase T1 cleavage, 1536-well. inhibition, % at 5 µM. hit rate 83% among 2,400. AID 2153, 2009;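 active = inhibition above the solvent-only control well mean plus 3 SD, limit set per screening run, cut at about 23% in these data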;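 also: inhibitors block cleavage so intact labeled substrate keeps polarization high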
Rpn11 confirm – Rpn11 (PSMD14) deubiquitinase inhibitors, confirmation, biochemical, fluorescence polarization, single concentration; shares compounds with Rpn11 inh; purified human 26S proteasome, Ub4-pepOG fluorescence polarization; proteasome pretreated with epoxomicin; inhibition, % at 20 µM; hit rate 29% among 1,900
MMP-2 counter – MMP-2 enzyme inhibition, confirmation, counter-screen for RPN11 inhibitor project, biochemical, fluorescence, single concentration | AID 602330, 2012 | shares compounds with Rpn11 inh | hit rate 4% among 1,900 | recombinant MMP-2, FRET peptide cleavage fluorescence | inhibition, % at 20 µM;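 also: human MMP-2 activated beforehand with APMA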
Target sequence (P08253 whole entry, looked up): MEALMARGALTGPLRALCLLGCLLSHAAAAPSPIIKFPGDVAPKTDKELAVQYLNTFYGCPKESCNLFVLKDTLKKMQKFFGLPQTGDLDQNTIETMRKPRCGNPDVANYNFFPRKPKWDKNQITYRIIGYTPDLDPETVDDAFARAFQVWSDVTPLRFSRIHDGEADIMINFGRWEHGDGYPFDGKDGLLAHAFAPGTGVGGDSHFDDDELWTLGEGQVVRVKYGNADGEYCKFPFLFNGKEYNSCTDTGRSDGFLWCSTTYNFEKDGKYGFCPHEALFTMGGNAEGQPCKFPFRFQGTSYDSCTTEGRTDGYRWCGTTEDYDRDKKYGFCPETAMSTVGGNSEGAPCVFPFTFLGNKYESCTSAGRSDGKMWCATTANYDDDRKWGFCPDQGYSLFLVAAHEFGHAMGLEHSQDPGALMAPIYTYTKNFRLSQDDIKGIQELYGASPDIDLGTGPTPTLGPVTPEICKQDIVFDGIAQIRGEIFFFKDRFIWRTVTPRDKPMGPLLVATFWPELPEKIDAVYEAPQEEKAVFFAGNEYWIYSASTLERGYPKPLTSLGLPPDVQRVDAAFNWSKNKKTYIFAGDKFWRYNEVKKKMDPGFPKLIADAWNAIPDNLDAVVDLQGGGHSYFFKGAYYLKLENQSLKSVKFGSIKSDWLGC
Thrombin inh – bovine thrombin protease inhibition, confirmation, counter-screen for Rpn11 inhibitor project, biochemical, fluorescence polarization, single concentration; shares compounds with Rpn11 inh; bovine thrombin cleavage of Ub4-pepOG; inhibition, % at 20 µM; hit rate 13% among 1,900;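 active = mean inhibition at least 40% at 20 µM, or signal 3 deviations below plate average, so some actives read negative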
A number is an active result; . = inactive; / = no result given; + = active, no number. In the library only some 1.3% were active in any assay of this set; here they are far more common. Rule as the data show it, unless noted: active = inhibition above about 40%; inactive = the rest.

SMILES	aDG glyco act	TPT1 inhibitor	Xi reactivation	CSN inh	HNF4A DNA FP	Rpn11 inh	caTPT1 confirm	RNase T1 inh	Rpn11 confirm	MMP-2 counter	Thrombin inh
CCOC(=O)C1=C(C)N=c2s/c(=C\c3ccc(OCC(=O)O)c(OC)c3)c(=O)n2C1c1ccc(OC)cc1 (stereo unspecified)	.	25.4	.	.	.	40.7	43.7	53.4	.	.	.
O=C(CSc1nnc(Cn2nnc3ccccc32)o1)Nc1cccc(Cl)c1	.	.	/	.	.	.	/	/	/	/	/
COc1ccc2c(/C=C/c3cc[n+](C)cc3)c[nH]c2c1	.	43	.	.	36	52	47	59	68	.	72
Cc1cc(OCC(=O)N2CCN(c3ccccc3)CC2)c2c(C)c(C)c(=O)oc2c1	.	.	.	.	.	.	/	/	/	/	/
CCOC(=O)c1c(NC(=O)c2ccco2)n(C2CCCCC2)c2nc3ccccc3nc12	.	31	/	.	.	45	28	39	.	.	.
C[C@H]1CN([C@@H](C)CO)S(=O)(=O)c2ccc(-c3ccccc3)cc2O[C@H]1CN(C)C	/	/	.	/	/	/	/	/	/	/	/
CCOC(=O)c1c(C)[nH]c(O)c1C=Nc1ccc(C(F)(F)F)cc1	.	36	/	.	.	49	30	40	.	.	.
Cc1ccc(S(=O)(=O)Nc2cc(C)cn(Cc3ccc(F)cc3)c2=O)cc1	.	24	.	.	.	60	36	47	.	.	59
O=C(Nc1ccc(Cl)cc1)N[C@H]1CC[C@@H](CCNC(=O)c2ccccc2F)O[C@@H]1CO	/	/	.	/	/	/	/	/	/	/	/
O=C(CC1CC1)Nc1ccc2c(c1)[C@H]1C[C@@H](CC(=O)N3CCc4ccccc4C3)O[C@H](CO)[C@H]1O2	/	/	.	/	/	/	/	/	/	/	/
O=[N+]([O-])c1cc2c(c([N+](=O)[O-])c1)Nc1ccccc1O2	.	/	.	.	.	.	/	/	/	/	/
CCN1C(=S)SC(=O)C1=C1C=C(C)N(Cc2ccco2)C(C)=C1	.	163	/	.	.	46	126	131	.	.	.
CCOC1=C/C(=C/c2c(N)n3nc(S(=O)(=O)CC)sc3nc2=O)C=CC1=O	.	28.0	.	.	.	73.7	56.3	58.6	65.0	.	46.2
Cc1cc(O)c(C(C)C)cc1N=Nc1ccccc1C(=O)O	.	26.5	.	.	.	41.3	31.0	47.7	.	.	.
Nc1ccc(Nc2ccccc2N)cc1	.	25.0	/	.	.	35.3	26.5	36.0	.	.	.
COC(=O)c1ccc(N2NC(=O)/C(=C/c3cc(OC)c(O)c(OC)c3)C2=O)cc1	.	102.9	.	.	.	53.9	99.0	121.2	62.4	.	.
CCCCC1(C)OC(=O)C(=Cc2ccc(N(CC)CC)cc2)C(=O)O1 (stereo unspecified)	.	92	/	.	.	55	167	155	92	.	90
CCCCn1c(O)c(/C=C/C=C/C=Nc2ccccc2)sc1=S	.	44.5	.	.	51.2	81.2	.	28.5	.	.	.
CC1(C)Oc2ccc(C(=O)NC3CC3)cc2N(CC(=O)N2CCOCC2)C1=O	.	.	/	.	.	.	/	/	/	/	/
COc1cccc(/C=C2\Oc3ccc(O)cc3C2=O)c1O	.	48.8	.	.	.	43.6	71.1	78.8	.	.	.
COc1cc(/C=C2/C(=O)NN(c3ccc(Cl)c(Cl)c3)C2=O)cc([N+](=O)[O-])c1O	.	.	.	.	.	.	/	/	/	/	/
Cc1nc(N2N=C(c3ccc(Cl)cc3)CC2c2ccco2)sc1C(=O)N(C)C (stereo unspecified)	.	.	.	.	.	.	/	/	/	/	/
Cc1sc2nc(CSC(C)C(=O)Nc3ccc(C#N)cc3)[nH]c(=O)c2c1C (stereo unspecified)	.	28.7	.	.	.	45.5	37.6	49.3	.	.	.
NC(=O)c1ccc(NC(=O)COC(=O)/C=C/c2cn(-c3ccccc3)nc2-c2cccnc2)cc1	.	47	.	.	.	50	52	66	.	.	.
C[C@@H]1CN([C@H](C)CO)C(=O)c2cc(/C=C/c3ccccc3)cnc2O[C@@H]1CN(C)C(=O)c1cnccn1	/	/	.	/	/	/	/	/	/	/	/
SMILES	aDG glyco act	TPT1 inhibitor	Xi reactivation	CSN inh	HNF4A DNA FP	Rpn11 inh	caTPT1 confirm	RNase T1 inh	Rpn11 confirm	MMP-2 counter	Thrombin inh
C[C@H]1CN([C@@H](C)CO)C(=O)c2c(c3ccccc3n2C)-c2ccccc2CO[C@@H]1CN(C)C(=O)Nc1ccc(-c2ccccc2)cc1	/	/	.	/	/	/	/	/	/	/	/
O=C1C(=Cc2cccs2)CCc2ccccc21	/	/	.	/	/	/	/	/	/	/	/
O=C(N/N=C/c1c(O)ccc2ccccc12)c1[nH]ncc1Br	.	32	.	.	.	80	64	63	67	.	.
Cc1cc(N=Nc2ccccc2C(=O)O)c(C)c(C)c1O	.	41.4	.	.	32.2	91.5	41.9	59.8	68.6	.	48.2
CCn1c(/C=C/N(C)c2ccccc2)[n+](CC)c2ccc(Cl)cc21	.	.	/	.	.	.	/	/	/	/	/
Cc1sc2nc(CSCC(=O)Nc3ccccc3C#N)[nH]c(=O)c2c1C	.	36.9	.	.	.	49.2	47.1	60.8	45.8	.	.
